Data from ChEMBL document CHEMBL1153706, “Synthesis of 9-anilinoacridine triazines as new class of hybrid antimalarial agents” (Bioorg Med Chem Lett, 2009).

Columns and labels:
[1] = Selectivity index, ratio of IC50 for african green monkey (Cercopithecus aethiops) Vero cells to IC50 for chloroquine-sensitive Plasmodium falciparum 3D7; format: toxicity, cell-based; conditions: read-out: Ratio IC50
In short: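 Ratio of the Vero IC50 to the 3D7 IC50. Vero monkey kidney […] cells at 1 × 10⁴ cells/well exposed to varying compound concentrations for 72 h, MTT read-out, IC50 from non-linear regression. The 3D7 IC50 comes from a 72 h SYBR Green I fluorescence assay using twofold serial dilutions from 500 ng/ml.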

Plasmodium falciparum = assay: Antimalarial activity against chloroquine-sensitive Plasmodium falciparum 3D7 after 72 hrs; format: functional, organism-based; conditions: 3D7, 72 h
In short: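 P. falciparum 3D7 cultured with 0.5% parasitaemia in a 2.5% cell suspension. Compounds are made up as 5 mg/ml DMSO stocks. Twofold serial dilutions (seven concentrations) start at 500 ng/ml, or 25 ng/ml for chloroquine, in duplicate wells. Incubated 72 h, then lysis buffer with SYBR Green I, 1 h at room temperature, fluorescence read. IC50 from non-linear regression dose–response curves.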

Plasmodium yoelii = assay: Antimalarial activity against chloroquine-resistant Plasmodium yoelii N67 infected in Swiss mice (Mus musculus) assessed as suppression of parasitaemia at 100 mg/kg, peroral for 4 days; format: functional; conditions: N67, 96 h, route oral
In short: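 Swiss mice (22 2 g), groups of five, inoculated with 1 × 10⁶ parasitized RBC on day 0; dosed once daily days 0–3, orally, 0.1 ml aqueous suspension with a few drops of Tween 80. Parasitaemia read from thin blood smears between days 4 and 6; group mean used for percent suppression versus untreated controls; CQ-treated mice as reference.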

| SMILES | IC50 (Plasmodium falciparum) [µM] | selectivity ratio [1] | inhibition in vivo at 100 mg/kg (Plasmodium yoelii) [%] |
| --- | --- | --- | --- |
| COc1ccc2nc3cc(Cl)ccc3c(Nc3ccc(Nc4nc(Nc5ccc(F)cc5)nc(N5CCN(C)CC5)n4)cc3)c2c1 | 0.0494 | 210 |  |
| CCN(CC)CCCC(C)Nc1ccnc2cc(Cl)ccc12 (stereo unspecified) [CHLOROQUINE] |  |  | 99.9 |
| COc1ccc2nc3cc(Cl)ccc3c(Nc3ccc(Nc4nc(NCCN5CCOCC5)nc(Nc5ccc(F)cc5)n4)cc3)c2c1 | 0.0201 | 3090 | 98.7 |
| COc1ccc2nc3cc(Cl)ccc3c(Nc3ccc(Nc4nc(NCCN5CCOCC5)nc(Nc5ccccc5)n4)cc3)c2c1 | 0.00697 | 2900 | 96.6 |
| CCN1CCN(c2nc(Nc3ccc(F)cc3)nc(Nc3ccc(Nc4c5ccc(Cl)cc5nc5ccc(OC)cc45)cc3)n2)CC1 | 0.0656 | 193 |  |
| COc1ccc2nc3cc(Cl)ccc3c(Nc3ccc(Nc4nc(N)nc(Nc5ccc(F)cc5)n4)cc3)c2c1 | 0.119 | 37.1 |  |
| COc1ccc2nc3cc(Cl)ccc3c(Nc3ccc(Nc4nc(NCCO)nc(Nc5ccccc5)n4)cc3)c2c1 | 0.00946 | 755 | 58.5 |
| CCN(CC)CCNc1nc(Nc2ccc(F)cc2)nc(Nc2ccc(Nc3c4ccc(Cl)cc4nc4ccc(OC)cc34)cc2)n1 | 0.0279 | 155 | 95.4 |
| COc1ccc2nc3cc(Cl)ccc3c(Nc3ccc(Nc4nc(NCCCN(C)C)nc(Nc5ccccc5)n4)cc3)c2c1 | 0.00421 | 295 | 95.7 |
| COc1ccc2nc3cc(Cl)ccc3c(Nc3ccc(Nc4nc(NCCN(C)C)nc(Nc5ccccc5)n4)cc3)c2c1 | 0.00795 | 160 | 49 |

More lines, main results first:

| IC50 (Plasmodium falciparum) [µM] | SMILES | selectivity ratio [1] | inhibition in vivo at 100 mg/kg (Plasmodium yoelii) [%] |
| --- | --- | --- | --- |
| 0.0151 | COc1ccc2nc3cc(Cl)ccc3c(Nc3ccc(Nc4nc(NCCCN5CCOCC5)nc(Nc5ccccc5)n4)cc3)c2c1 | 61.4 |  |
| 0.0192 | CCN1CCN(c2nc(Nc3ccccc3)nc(Nc3ccc(Nc4c5ccc(Cl)cc5nc5ccc(OC)cc45)cc3)n2)CC1 | 164 |  |
| 0.0221 | COc1ccc2nc3cc(Cl)ccc3c(Nc3ccc(Nc4nc(Nc5ccccc5)nc(N5CCN(C)CC5)n4)cc3)c2c1 | 146 |  |
| 0.0175 | COc1ccc2nc3cc(Cl)ccc3c(Nc3ccc(Nc4nc(Nc5ccccc5)nc(NC5CCCC5)n4)cc3)c2c1 | 5010 |  |
| 0.289 | CCCCNc1nc(Nc2ccccc2)nc(Nc2ccc(Nc3c4ccc(Cl)cc4nc4ccc(OC)cc34)cc2)n1 | 138 |  |
| 0.0401 | COc1ccc2nc3cc(Cl)ccc3c(Nc3ccc(Nc4nc(NCCN(C)C)nc(Nc5ccc(F)cc5)n4)cc3)c2c1 | 28.1 |  |
| 0.116 | CNc1nc(Nc2ccc(F)cc2)nc(Nc2ccc(Nc3c4ccc(Cl)cc4nc4ccc(OC)cc34)cc2)n1 | 336 |  |
| 0.0352 | COc1ccc2nc3cc(Cl)ccc3c(Nc3ccc(Nc4nc(NCCCN(C)C)nc(Nc5ccc(F)cc5)n4)cc3)c2c1 | 99.8 |  |
| 0.0451 | COc1ccc2nc3cc(Cl)ccc3c(Nc3ccc(Nc4nc(NCCCN5CCOCC5)nc(Nc5ccc(F)cc5)n4)cc3)c2c1 | 1560 |  |
| 0.0218 | CCN(CC)CCNc1nc(Nc2ccccc2)nc(Nc2ccc(Nc3c4ccc(Cl)cc4nc4ccc(OC)cc34)cc2)n1 | 137 |  |
| 0.0684 | COc1ccc2nc3cc(Cl)ccc3c(Nc3ccc(Nc4nc(N)nc(Nc5ccccc5)n4)cc3)c2c1 | 448 |  |
| 0.00427 | COc1ccc2nc3cc(Cl)ccc3c(Nc3ccc(Nc4nc(NN)nc(Nc5ccccc5)n4)cc3)c2c1 | 31.4 |  |
| 0.365 | COc1ccc2nc3cc(Cl)ccc3c(Nc3ccc(Nc4nc(NCCCO)nc(Nc5ccccc5)n4)cc3)c2c1 | 17.4 |  |
